We go through 7 molecules from ChEMBL document CHEMBL1135723, “New type of metalloproteinase inhibitor: design and synthesis of new phosphonamide-based hydroxamic acids” (J Med Chem, 2002).

One assay addresses T1, Interstitial collagenase (Homo sapiens, UniProt P03956).
T1 sequence (P03956 whole entry): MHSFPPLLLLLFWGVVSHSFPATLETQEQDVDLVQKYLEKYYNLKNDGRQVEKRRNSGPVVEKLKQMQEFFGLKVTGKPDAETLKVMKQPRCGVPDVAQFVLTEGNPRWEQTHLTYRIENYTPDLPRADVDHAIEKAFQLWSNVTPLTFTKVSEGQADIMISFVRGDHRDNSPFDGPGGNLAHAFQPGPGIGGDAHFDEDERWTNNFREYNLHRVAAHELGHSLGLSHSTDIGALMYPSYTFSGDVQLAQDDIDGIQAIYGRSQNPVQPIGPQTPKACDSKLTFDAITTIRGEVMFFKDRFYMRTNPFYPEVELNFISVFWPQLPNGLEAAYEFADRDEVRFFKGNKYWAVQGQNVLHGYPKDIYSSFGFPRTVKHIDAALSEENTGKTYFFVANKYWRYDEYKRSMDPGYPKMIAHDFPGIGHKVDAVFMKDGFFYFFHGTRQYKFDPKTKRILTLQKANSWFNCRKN
Briefly: Inhibitory activity against matrix metalloprotease-1 (MMP-1)(recombinant human collagenase-1).

The target in assay [1] is Matrix metalloproteinase-9 (Homo sapiens, UniProt P14780). Briefly: Inhibitory activity against matrix metalloprotease-9 (MMP-9)(gelatinase-B).
Assay [2] concerns the target Disintegrin and metalloproteinase domain-containing protein 17 (Homo sapiens, UniProt P78536). Description: Inhibitory activity against tumor necrosis factor alpha converting enzyme (TACE) from human acute monocytic leukemia cell line.
Assay [3] deals with T2, Disintegrin and metalloproteinase domain-containing protein 9 (Homo sapiens, UniProt Q13443).
T2 sequence (Q13443 whole entry): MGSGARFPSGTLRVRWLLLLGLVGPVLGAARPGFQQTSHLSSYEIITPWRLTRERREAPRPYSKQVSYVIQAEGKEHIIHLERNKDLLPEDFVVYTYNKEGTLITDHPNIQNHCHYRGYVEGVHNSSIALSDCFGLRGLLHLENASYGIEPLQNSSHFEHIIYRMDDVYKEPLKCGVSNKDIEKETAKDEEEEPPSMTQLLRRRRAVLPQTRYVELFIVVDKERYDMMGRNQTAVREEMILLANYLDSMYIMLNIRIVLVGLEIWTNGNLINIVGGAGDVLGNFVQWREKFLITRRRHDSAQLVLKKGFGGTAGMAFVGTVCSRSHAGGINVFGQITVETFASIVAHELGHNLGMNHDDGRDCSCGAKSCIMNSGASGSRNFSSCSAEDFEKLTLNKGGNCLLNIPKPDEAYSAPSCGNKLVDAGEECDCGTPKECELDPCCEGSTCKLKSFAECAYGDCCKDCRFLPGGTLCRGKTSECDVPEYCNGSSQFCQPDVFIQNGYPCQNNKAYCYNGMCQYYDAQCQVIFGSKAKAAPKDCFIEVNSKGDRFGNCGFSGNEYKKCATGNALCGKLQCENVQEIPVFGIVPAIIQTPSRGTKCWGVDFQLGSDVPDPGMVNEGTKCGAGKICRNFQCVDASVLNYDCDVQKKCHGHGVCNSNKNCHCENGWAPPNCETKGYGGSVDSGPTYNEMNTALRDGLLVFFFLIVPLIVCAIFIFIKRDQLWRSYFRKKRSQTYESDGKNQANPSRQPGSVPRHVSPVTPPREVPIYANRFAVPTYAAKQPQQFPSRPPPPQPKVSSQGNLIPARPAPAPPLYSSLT
Briefly: Inhibition of the heparin binding epidermal growth factor (HB-EGF) release from fibrosarcoma HT1080 transfectants expressing […] (AP) tagged HB-EGF stimulated by 12-O-tetradecanoylphorbol 13-acetate(TPA). In outline:
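HT-1080 transfectants in MEM/10% FCS seeded at 2 × 10⁵ cells/well, grown 24 h, PBS-washed, preincubated 30 min with compound in MEM containing 1% DMSO. Stimulated with TPA (60 nM) for 60 min. Supernatant heated 10 min at 65 °C to kill endogenous phosphatases, then incubated 2 h with p-nitrophenyl phosphate (1 mg/mL) in 1 M diethanolamine, pH 9.8; A405. IC50 from a concentration series.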

In a further assay the target is Stromelysin-1 (Homo sapiens, UniProt P08254). Description: Inhibitory activity against matrix metalloprotease-3 (MMP-3)(stromelysin-1). The method in brief: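 Recombinant human MMP-3 activated with 1 mM p-aminophenylmercuric acetate, 1 h, 37 °C. Compound in 50 mM Tris, 150 mM NaCl, 10 mM CaCl2, 0.05% Brij-35, pH 7.5, preincubated with enzyme 10 min at 37 °C. Fluorescence-quenched peptide substrate added, 2 h at 37 °C; Ex/Em 320/405 nm. Ki from percent inhibition and substrate Km.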
Chain of Stromelysin-1 (P08254 whole entry): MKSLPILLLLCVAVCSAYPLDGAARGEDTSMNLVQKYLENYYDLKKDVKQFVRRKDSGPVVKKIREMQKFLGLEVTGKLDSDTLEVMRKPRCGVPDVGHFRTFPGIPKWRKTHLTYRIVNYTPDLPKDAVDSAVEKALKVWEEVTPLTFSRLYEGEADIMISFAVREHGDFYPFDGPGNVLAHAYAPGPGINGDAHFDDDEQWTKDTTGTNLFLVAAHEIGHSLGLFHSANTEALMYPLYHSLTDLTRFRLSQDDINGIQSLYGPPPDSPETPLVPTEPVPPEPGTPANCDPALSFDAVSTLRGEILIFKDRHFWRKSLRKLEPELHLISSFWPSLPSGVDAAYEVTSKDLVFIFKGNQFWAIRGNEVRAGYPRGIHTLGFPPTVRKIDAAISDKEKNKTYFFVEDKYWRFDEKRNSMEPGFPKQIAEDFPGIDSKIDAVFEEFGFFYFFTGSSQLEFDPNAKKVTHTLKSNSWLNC

Chain of Disintegrin and metalloproteinase domain-containing protein 17 (P78536 whole entry, the tested form may be a part): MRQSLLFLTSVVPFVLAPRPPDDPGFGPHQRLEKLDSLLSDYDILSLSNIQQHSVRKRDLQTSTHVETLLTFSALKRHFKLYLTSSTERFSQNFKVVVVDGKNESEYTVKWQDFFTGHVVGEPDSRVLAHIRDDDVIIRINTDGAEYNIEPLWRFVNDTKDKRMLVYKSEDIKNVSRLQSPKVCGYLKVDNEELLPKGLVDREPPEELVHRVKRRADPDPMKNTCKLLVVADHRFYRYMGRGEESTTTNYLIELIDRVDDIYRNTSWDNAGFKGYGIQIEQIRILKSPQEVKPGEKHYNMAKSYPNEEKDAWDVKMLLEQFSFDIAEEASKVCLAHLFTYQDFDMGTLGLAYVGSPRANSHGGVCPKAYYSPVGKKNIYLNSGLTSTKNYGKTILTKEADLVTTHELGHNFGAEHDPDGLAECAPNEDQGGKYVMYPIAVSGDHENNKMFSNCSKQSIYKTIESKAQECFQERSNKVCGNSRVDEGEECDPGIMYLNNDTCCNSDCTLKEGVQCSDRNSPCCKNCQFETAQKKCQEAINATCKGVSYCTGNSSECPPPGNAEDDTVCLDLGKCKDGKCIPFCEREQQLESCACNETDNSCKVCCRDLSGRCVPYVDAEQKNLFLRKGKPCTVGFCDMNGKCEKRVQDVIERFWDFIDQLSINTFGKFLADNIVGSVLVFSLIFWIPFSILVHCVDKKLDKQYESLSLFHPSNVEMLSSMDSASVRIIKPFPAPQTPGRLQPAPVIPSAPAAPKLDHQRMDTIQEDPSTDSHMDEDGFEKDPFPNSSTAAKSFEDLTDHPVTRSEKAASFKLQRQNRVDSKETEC
Chain of Matrix metalloproteinase-9 (P14780 whole entry, the tested form may be a part): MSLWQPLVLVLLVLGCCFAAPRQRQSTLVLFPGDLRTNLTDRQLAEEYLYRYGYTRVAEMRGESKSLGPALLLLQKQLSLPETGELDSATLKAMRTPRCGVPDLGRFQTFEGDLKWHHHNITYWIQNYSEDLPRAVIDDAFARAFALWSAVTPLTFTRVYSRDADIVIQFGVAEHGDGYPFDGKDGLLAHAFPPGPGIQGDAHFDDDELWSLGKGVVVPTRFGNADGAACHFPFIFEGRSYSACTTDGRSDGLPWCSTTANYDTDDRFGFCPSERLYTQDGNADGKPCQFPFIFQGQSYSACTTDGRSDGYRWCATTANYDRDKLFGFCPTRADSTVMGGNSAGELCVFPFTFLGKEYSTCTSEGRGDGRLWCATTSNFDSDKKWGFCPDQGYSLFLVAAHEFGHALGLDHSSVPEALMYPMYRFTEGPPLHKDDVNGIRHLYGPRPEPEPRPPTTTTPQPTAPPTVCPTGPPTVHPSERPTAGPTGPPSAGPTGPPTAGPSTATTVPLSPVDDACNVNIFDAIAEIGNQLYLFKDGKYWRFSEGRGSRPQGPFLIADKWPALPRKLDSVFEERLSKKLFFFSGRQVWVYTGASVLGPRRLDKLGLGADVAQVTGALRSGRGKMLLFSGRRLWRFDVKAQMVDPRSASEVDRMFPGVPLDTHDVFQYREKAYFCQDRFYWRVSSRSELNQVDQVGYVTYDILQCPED

For the molecule `CCOP(=O)(c1ccc(OC)cc1)N1Cc2cc(N)ccc2CC1C(=O)NO` (stereo not given), the inhibition constant (Ki) on Interstitial collagenase was 10.7 nM; in assay [1], 11 nM; in assay [2], 37.4 nM; on Stromelysin-1 it was 12.3 nM. Also, the IC50 in assay [3] is 190 nM.

As to `CCOP(=O)(c1ccncc1)N1Cc2ccccc2CC1C(=O)NO` (stereo not given), the Ki on Interstitial collagenase came out at 17.4 nM; in assay [1], 278 nM; in assay [2], 777 nM; at Stromelysin-1, 190 nM. Moreover, the IC50 in assay [3] is 2600 nM.

Regarding `CCOP(=O)(c1ccc(OC)cc1)N1Cc2[nH]c3ccccc3c2CC1C(=O)NO` (stereo not given), the Ki was determined as 2.02 nM at Interstitial collagenase, 1.13 nM in assay [1], 2.2 nM in assay [2] and 2.04 nM on Stromelysin-1. The same molecule registered an IC50 in assay [3] of 800 nM.

Take `CCOP(=O)(c1ccc(OC)cc1)N1Cc2nccnc2CC1C(=O)NO` (stereo not given): the inhibitory constant (Ki) on Interstitial collagenase amounted to 7.8 nM; in assay [1] it was 7 nM; in assay [2], 13.7 nM; at Stromelysin-1, 10.7 nM. In assay [3], the IC50 turned out to be 560 nM.

On to `CCOCCOc1ccc(P(=O)(OCC)N2Cc3ccccc3CC2C(=O)NO)cc1` (stereo not given), for which the Ki at Interstitial collagenase was above 850 nM; in assay [1] it was 14.2 nM; in assay [2], 2.98 nM; at Stromelysin-1, 29.6 nM. Moreover, the IC50 in assay [3] came to 70 nM.

As for `CCOP(=O)(c1cccs1)N1Cc2ccccc2CC1C(=O)NO` (stereo not given), the Ki on Interstitial collagenase stood at 18.7 nM; in assay [1], 59.2 nM; in assay [2], 59.6 nM; on Stromelysin-1, 67 nM. Also, the IC50 in assay [3] turned out to be 890 nM.

With `CCOCCOP(=O)(c1ccc(OC)cc1)N1Cc2ccccc2CC1C(=O)NO` (stereo not given), the Ki amounted to 6.75 nM on Interstitial collagenase, 6.36 nM in assay [1], 18.9 nM in assay [2] and 5.43 nM on Stromelysin-1. The IC50 in assay [3] was determined as 510 nM.
